PMC7451030 (European journal of medicinal chemistry, 2020)

Key:
[1] = biological target: T1, human GLUT1 (Homo sapiens, UniProt P11166); assay: GLUT1 transport assay; type: cell-based; conditions: 100 μM compound
T1 sequence (P11166 1-492): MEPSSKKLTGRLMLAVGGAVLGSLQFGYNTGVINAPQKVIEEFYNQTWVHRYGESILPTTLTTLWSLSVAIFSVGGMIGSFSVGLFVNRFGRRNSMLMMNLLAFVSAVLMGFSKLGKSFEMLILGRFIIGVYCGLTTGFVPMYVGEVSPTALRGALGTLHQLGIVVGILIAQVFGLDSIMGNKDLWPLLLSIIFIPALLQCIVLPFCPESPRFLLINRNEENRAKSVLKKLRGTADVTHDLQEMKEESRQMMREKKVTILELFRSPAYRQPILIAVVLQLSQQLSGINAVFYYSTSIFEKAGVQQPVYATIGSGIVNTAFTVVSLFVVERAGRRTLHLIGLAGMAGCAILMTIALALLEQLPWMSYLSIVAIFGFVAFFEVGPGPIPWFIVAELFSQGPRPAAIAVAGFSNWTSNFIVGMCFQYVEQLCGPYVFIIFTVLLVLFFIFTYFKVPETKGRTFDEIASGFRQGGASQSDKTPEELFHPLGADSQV
Summary of the method: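 hxt0 yeast VW4000fgy1 expressing human GLUT1 was grown at 30 °C in SC-uracil with 2% maltose for 2–3 days, then 2% glucose for 1–2 days. Cells were resuspended in PBS pH 7.4 at OD600 ~10 and given 100 µM compound (1% DMSO final). Uptake of 5 mM 14C-glucose ran 10 min, then ice-cold KPi/LiCl quench pH 5.5, filtration and scintillation counting. Activity was taken relative to 1% DMSO and 200 µM phloretin.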

[2] = biological target: T2, human GLUT4 (Homo sapiens, UniProt P14672); assay: GLUT4 transport assay; type: cell-based; conditions: 100 μM compound
T2 sequence (P14672 1-509): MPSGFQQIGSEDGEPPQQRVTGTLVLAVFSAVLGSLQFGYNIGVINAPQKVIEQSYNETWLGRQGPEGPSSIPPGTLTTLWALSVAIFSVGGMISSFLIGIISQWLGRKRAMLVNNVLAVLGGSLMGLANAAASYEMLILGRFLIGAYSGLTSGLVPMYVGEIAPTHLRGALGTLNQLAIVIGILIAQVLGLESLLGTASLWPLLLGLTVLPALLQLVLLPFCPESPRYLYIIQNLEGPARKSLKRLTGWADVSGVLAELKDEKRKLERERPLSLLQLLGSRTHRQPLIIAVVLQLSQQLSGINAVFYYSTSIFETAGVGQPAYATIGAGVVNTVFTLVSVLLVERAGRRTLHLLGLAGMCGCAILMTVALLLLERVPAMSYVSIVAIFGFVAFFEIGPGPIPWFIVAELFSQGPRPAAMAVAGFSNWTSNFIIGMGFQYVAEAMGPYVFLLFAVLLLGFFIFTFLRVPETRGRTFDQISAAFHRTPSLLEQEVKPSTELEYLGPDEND
Summary of the method: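 GLUT4 was expressed in hxt0 yeast VW4000fgy1erg4 grown at 30 °C in SC-uracil with 1% maltose, then 0.2% glucose. Washed cells were assayed in PBS pH 7.4 at OD600 ~10 with 100 µM compound (1% DMSO final) and 5 mM 14C-glucose for 10 min. The reaction was stopped with cold KPi/LiCl pH 5.5, then filtered and counted by scintillation. Values are relative to 1% DMSO and 200 µM phloretin controls.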

[3] = system: human GLUT5; assay: GLUT5 transport assay; type: cell-based; conditions: 100 μM compound; 10 mM C14-fructose
Summary of the method: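 VW4000 hxt0 yeast carrying human GLUT5 was grown for 1 day in YEP with 2% maltose and 100 µg/ml G418, then 1–2 days in 2% fructose with G418, at 30 °C. Cells in PBS pH 7.4 at OD600 ~10 received 100 µM compound (1% DMSO final) and 10 mM 14C-fructose for 10 min. Cold quench pH 5.5 and filtration followed, with scintillation read-out. Controls: 1% DMSO and 100 µM MSNBA.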

[4] = system: CEM cells; assay: Cell cycle analysis by flow cytometry; type: cell-based, human; conditions: CEM, 10, 25 or 50 μM, 72 h
[5] = system: p-mTOR, CDK2, GRP78 and Caspase 3 in F18-treated cells; assay: Western blotting of cell signaling proteins; type: cell-based, human; conditions: 10 μM, 6 h
Summary of the method: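 Treated cells were washed in cold PBS and lysed in Laemmli buffer (62.5 mM Tris-HCl pH 6.8, 10% glycerol, 2% SDS) with protease inhibitors, then sonicated and protein quantified. Membranes were blocked 45 min in PBS-Tween-5% milk. Primary antibodies ran 3 h and secondary 1 h, both at room temperature. Controls: untreated and staurosporine.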

[6] = system: normal WBCs; assay: MTT viability assay on non-transformed WBCs; type: cell-based, human; conditions: 187.2 μM vs 1.7 μM
[7] = system: CEM xenograft tumor; conditions: for xenograft volume of untreated group relative to treated group: SCID mice, CEM xenograft, doxorubicin 20 mg/kg i.p., F18 50 mg/kg i.p., 18 days
[8] = Differential Nuclear Staining; type: cell-based; conditions: human
Summary of the method: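 CC50 determined by DNS assay in CCRF-CEM (RPMI) and in non-cancerous HS-27 fibroblasts (DMEM). Both media had 10% FBS and penicillin/streptomycin, at 37 °C and 5% CO2. Cells were seeded at 10,000/well (HS-27 at 3,000/well) and treated at 0.5–100 µM for 48 h, in quadruplicate. Hoechst and PI were added 2 h before imaging. Controls: DMSO, H2O2 and untreated. Ratio = HS-27 CC50 / CEM CC50.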

[9] = system: GLUT1; conditions: read-out: GLUT1 IC50; commercially available GLUT1 inhibitor; cited from earlier work

Compound	decrease of relative transport activity of GLUT1, primary screen [1]	decrease of relative transport activity of GLUT4, primary screen [2]	inhibition of GLUT5 transport activity, primary screen [3]	xenograft volume of untreated group relative to treated group [7]	also measured
Cc1cccc2sc(NC(=O)CN3C(=O)S/C(=C/c4ccco4)C3=O)nc12 [Compound F8, 2-(5-(Furan-2-ylmethylene)-2,4-dioxothiazolidin-3-yl)-N-(4-methylbenzo[d]thiazol-2-yl)acetamide]	at least 50%	at least 50%	–	–	–
O=C(CN1C(=O)S/C(=C/c2ccco2)C1=O)Nc1ccc([N+](=O)[O-])cc1 [Compound F14, 2-(5-(Furan-2-ylmethylene)-2,4-dioxothiazolidin-3-yl)-N-(4-nitrophenyl) acetamide]	did not inhibit	did not inhibit	did not inhibit	–	–
O=C(CN1C(=O)S/C(=C/c2ccco2)C1=O)Nc1nc2ccccc2s1 [Compound F18, N-(benzo[d]thiazol-2-yl)-2-(5-(furan-2-ylmethylene)-2,4-dioxothiazolidin-3-yl)acetamide]	at least 50%	at least 50%	neither F18 nor F19 affected the transport activity of GLUT5	~2 times	GLUT1 relative activity retained [1]: almost completely; cell cycle effect [4]: arrest of the cell cycle in the sub G0/G1phase; caspase 3 [5]: activation; level of CDK2 [5]: decrease; level of endoplasmic stress marker GRP78 [5]: increase; level of phosphorylated mTOR [5]: decrease; ratio of IC50 WBCs to CEM cell line [6]: 100 times; weight loss or signs of toxicity ([7]; mouse, in vivo, ip, 50 mg/kg): no considerable weight loss or any other noticeable signs of toxicity
O=C(CN1C(=O)S/C(=C/c2ccco2)C1=O)Nc1ccc(Cl)c(Cl)c1 [Compound F19, N-(3,4-dichlorophenyl)-2-(5-(furan-2-ylmethylene)-2,4-dioxothiazolidin-3-yl) acetamide]	at least 50%	at least 50%	neither F18 nor F19 affected the transport activity of GLUT5	–	selectivity ratio at 48 h [8]: > 12.8
CC(=O)CC(=O)Nc1ccc(Cl)c(C(F)(F)F)c1 [Fasentin]	–	–	–	–	IC50 [9]: 10 µM
COc1cccc2c1C(=O)c1c(O)c3c(c(O)c1C2=O)C[C@@](O)(C(=O)CO)C[C@@H]3O[C@H]1C[C@H](N)[C@H](O)[C@H](C)O1 [doxorubicin, reference compound]	–	–	–	approximately 1.5 times	–
